Legend:
Mus musculus [1] = test: In vivo inhibition of Nav1.7 in C57/BL6 mouse model of histamine-induced pruritis assessed as reduction in scratching bouts at 10 mg/kg, […] dosed 2 hrs before histamine challenge and measured for 15 mins relative to control; type: functional
[2] = target: Sodium channel protein type 9 subunit alpha (Homo sapiens, UniProt Q15858); test: Inhibition of human Nav1.7 expressed in HEK293 cells at holding potential of -125 mV […] by patchxpress-based electrophysiology assay; type: cell-based
[3] = target: Sodium channel protein type 4 subunit alpha (Homo sapiens, UniProt P35499); test: Inhibition of human Nav1.4 expressed in HEK293 cells at holding potential of -125 mV […] by patchxpress-based electrophysiology assay; type: cell-based
[4] = target: Sodium channel protein type 8 subunit alpha (Homo sapiens, UniProt Q9UQD0); test: Inhibition of human Nav1.6 expressed in HEK293 cells at holding potential of -125 mV […] by patchxpress-based electrophysiology assay; type: cell-based
[5] = target: Sodium channel protein type 5 subunit alpha (Homo sapiens, UniProt Q14524); test: Inhibition of human Nav1.5 expressed in HEK293 cells at holding potential of […] after 10 mins by patchxpress-based electrophysiology assay; type: cell-based
[6] = target: Sodium channel protein type 10 subunit alpha (Homo sapiens, UniProt Q9Y5Y9); test: Inhibition of human Nav1.8 expressed in HEK293 cells after 10 mins by patchxpress-based electrophysiology; type: cell-based
[7] = AUCt in C57/BL6 mouse at 2 mg/kg, sc by LC-MS/MS analysis; type: ADME, organism-based; details: in vivo
In short: (§1)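 Male C57Bl/6 mice, n = 3 per time point, given a single 2 mg/kg subcutaneous dose. Plasma levels were quantified by LC-MS/MS over time, and pharmacokinetic parameters were derived from the plasma profiles. Data are reported as mean ± SEM for each time point.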

[8] = Apparent […] clearance in C57/BL6 mouse at 2 mg/kg, sc by LC-MS/MS analysis; type: ADME, organism-based; details: in vivo; in short: as §1
[9] = Cmax in C57/BL6 mouse at 2 mg/kg, sc by LC-MS/MS analysis; type: ADME, organism-based; design: dose 2 mg/kg, route subcutaneous; details: in vivo; in short: as §1
[10] = MRT in C57/BL6 mouse at 2 mg/kg, sc by LC-MS/MS analysis; type: ADME, organism-based; details: in vivo; in short: as §1
[11] = Half life in C57/BL6 mouse at 2 mg/kg, sc by LC-MS/MS analysis; type: ADME, organism-based; details: in vivo; in short: as §1
[12] = Tmax in C57/BL6 mouse at 2 mg/kg, sc by LC-MS/MS analysis; type: ADME, organism-based; details: in vivo; in short: as §1
Mus musculus [13] = test: Volume of distribution at steady state in C57/BL6 mouse at 2 mg/kg, sc by LC-MS/MS analysis; type: ADME, organism-based; details: in vivo; in short: as §1
[14] = Plasma concentration in C57/BL6 mouse at 2 mg/kg, sc after 30 mins by LC-MS/MS analysis; type: ADME, organism-based; details: in vivo, 0.5 h; in short: as §1

Sequence of Sodium channel protein type 4 subunit alpha (P35499 whole entry): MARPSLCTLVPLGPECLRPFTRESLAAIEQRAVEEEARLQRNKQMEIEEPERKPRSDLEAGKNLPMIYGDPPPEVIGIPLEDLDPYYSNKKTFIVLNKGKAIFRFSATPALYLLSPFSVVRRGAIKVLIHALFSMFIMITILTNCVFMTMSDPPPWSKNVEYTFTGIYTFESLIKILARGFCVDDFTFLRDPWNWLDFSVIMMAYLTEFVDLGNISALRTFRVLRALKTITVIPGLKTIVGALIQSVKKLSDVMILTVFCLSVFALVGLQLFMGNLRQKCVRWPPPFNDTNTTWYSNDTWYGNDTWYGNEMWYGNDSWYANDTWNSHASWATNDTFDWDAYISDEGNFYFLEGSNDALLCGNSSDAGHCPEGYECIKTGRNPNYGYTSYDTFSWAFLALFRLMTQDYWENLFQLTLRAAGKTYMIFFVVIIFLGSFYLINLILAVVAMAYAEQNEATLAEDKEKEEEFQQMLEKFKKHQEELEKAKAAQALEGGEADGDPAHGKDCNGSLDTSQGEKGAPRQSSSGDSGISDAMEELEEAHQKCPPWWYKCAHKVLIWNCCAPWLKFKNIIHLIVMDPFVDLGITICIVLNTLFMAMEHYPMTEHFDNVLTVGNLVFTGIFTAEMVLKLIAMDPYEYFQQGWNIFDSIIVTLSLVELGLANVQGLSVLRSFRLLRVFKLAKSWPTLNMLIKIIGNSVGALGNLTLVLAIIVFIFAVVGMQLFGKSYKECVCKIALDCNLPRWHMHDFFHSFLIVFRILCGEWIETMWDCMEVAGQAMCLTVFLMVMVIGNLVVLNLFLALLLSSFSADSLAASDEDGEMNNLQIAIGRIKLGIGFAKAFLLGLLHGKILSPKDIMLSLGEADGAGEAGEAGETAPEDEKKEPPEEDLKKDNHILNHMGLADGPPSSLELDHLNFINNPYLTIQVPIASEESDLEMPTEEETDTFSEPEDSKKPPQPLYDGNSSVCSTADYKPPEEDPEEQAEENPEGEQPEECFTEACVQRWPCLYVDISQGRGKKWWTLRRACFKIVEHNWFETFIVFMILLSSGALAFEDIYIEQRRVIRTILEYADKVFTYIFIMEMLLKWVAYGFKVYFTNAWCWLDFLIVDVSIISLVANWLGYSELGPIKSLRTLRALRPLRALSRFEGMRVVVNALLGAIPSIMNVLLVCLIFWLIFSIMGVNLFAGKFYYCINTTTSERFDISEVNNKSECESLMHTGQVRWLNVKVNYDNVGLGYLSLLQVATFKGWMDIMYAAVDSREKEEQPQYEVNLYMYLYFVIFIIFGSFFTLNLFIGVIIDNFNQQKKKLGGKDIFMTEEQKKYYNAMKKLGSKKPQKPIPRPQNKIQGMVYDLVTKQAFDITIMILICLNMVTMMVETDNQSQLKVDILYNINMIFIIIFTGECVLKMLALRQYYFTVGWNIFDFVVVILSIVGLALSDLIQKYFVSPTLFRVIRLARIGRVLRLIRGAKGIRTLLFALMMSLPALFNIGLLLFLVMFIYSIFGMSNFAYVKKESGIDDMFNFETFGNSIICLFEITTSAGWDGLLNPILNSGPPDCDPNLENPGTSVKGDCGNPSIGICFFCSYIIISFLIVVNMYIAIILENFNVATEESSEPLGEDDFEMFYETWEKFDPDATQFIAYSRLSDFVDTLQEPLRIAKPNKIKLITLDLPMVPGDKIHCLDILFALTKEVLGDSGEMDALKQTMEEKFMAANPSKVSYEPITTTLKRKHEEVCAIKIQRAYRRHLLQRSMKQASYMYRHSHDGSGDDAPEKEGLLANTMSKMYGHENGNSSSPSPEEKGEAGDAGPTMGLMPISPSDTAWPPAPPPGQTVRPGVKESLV
Sequence of Sodium channel protein type 9 subunit alpha (Q15858 whole entry): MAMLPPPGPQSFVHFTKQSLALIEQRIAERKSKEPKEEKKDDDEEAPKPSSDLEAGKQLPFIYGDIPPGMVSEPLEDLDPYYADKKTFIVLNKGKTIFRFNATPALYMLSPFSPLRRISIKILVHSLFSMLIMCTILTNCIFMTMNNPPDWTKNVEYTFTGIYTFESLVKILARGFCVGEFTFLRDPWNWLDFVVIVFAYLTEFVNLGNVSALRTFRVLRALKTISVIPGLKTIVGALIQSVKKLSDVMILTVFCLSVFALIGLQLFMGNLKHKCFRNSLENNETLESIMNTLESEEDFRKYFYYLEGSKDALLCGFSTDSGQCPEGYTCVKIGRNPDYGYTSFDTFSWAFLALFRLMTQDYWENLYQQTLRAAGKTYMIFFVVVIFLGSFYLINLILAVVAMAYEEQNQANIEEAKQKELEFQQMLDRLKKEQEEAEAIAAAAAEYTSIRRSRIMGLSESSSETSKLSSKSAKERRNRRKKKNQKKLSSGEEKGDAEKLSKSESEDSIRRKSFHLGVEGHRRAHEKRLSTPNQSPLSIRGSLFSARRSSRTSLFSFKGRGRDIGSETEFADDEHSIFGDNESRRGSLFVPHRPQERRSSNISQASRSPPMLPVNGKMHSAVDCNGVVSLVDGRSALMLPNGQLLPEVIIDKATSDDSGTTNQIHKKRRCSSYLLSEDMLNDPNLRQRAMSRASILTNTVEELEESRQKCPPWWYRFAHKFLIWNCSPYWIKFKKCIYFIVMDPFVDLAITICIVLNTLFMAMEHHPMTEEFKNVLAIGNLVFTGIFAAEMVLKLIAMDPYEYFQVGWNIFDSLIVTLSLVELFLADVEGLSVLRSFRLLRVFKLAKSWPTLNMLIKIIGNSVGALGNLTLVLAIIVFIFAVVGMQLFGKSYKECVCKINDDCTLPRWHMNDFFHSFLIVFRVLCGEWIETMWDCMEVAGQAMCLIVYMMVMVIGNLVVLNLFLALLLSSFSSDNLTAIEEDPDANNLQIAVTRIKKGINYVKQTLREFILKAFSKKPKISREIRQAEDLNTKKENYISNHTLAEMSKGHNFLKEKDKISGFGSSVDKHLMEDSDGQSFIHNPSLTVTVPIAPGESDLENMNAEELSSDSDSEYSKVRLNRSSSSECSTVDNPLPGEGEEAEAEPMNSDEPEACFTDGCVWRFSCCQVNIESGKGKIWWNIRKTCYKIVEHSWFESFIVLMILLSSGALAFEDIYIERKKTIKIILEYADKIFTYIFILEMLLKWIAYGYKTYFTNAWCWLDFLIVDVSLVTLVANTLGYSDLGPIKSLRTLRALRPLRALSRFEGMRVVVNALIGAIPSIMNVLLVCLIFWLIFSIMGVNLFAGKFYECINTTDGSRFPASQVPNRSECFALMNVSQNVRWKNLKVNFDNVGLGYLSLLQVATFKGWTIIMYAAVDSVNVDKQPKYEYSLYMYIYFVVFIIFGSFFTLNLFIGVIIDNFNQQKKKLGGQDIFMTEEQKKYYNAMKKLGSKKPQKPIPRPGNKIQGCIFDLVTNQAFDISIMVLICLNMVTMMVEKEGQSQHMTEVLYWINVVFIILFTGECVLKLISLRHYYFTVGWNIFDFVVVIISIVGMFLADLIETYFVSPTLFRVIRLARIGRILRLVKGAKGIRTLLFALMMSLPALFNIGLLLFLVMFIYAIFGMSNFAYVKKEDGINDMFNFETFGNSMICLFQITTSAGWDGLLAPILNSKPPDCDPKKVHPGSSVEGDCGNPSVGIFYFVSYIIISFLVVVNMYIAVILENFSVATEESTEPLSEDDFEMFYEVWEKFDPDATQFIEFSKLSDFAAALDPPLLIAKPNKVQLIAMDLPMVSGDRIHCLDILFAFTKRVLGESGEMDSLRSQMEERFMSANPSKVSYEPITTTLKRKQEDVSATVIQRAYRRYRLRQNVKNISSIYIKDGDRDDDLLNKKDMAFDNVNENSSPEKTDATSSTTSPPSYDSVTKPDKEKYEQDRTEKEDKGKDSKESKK

| Structure (SMILES) | IC50 [2] [nM] | IC50 [3] [nM] | further results |
| --- | --- | --- | --- |
| CN(C)CCOC(c1ccccc1)c1ccccc1 [DIPHENHYDRAMINE] | – | – | inhibition in vivo at 10 mg/kg (Mus musculus [1]): 89.7% |
| C#CC[C@H](N)C(=O)N[C@@H](Cc1ccc(O)cc1)C(=O)N[C@H]1CSSC[C@@H]2NC(=O)[C@@H]3CSSC[C@@H](C(=O)N[C@@H](CCCNC(=N)N)C(=O)N[C@@H](CCCCN)C(=O)N[C@@H](CCC(=O)O)C(=O)N[C@H](C(N)=O)[C@@H](C)CC)NC(=O)[C@H](Cc4c[nH]c5ccc(Br)cc45)NC(=O)[C@H](CC(C)C)NC(=O)[C@H](CCCCN)NC(=O)[C@H](CSSC[C@H](NC(=O)[C@H]([C@@H](C)O)NC(=O)[C@H](Cc4c[nH]c5ccccc45)NC(=O)[C@H](CCCC)NC(=O)[C@H](Cc4c[nH]c5ccccc45)NC(=O)[C@H](CCCCN)NC(=O)[C@H](CCC(N)=O)NC1=O)C(=O)N[C@@H](CC(=O)O)C(=O)N[C@@H](CO)C(=O)N[C@@H](CCCCN)C(=O)N[C@@H](CCCNC(=N)N)C(=O)N[C@@H](C)C(=O)N3)NC(=O)[C@H](CCCNC(=N)N)NC(=O)[C@H](CC(C)C)NC(=O)CNC(=O)[C@H](CCC(=O)O)NC2=O | 0.26 | 53 | IC50 [4]: 66 nM; IC50 [5]: 260 nM; IC50 [6]: 509 nM; AUC(0-t) [7]: 3.44 µM·h; CL/F [8]: 2.57 mL/min/kg; Cmax [9]: 892 nM; MRT [10]: 3.55 h; half-life [11]: 2.38 h; Tmax [12]: 0.5 h; Vdss (Mus musculus [13]): 0.547 L/kg; Drug uptake [14]: Active |
| C#CC[C@H](NC(=O)[C@@H](N)CCC(=O)O)C(=O)N[C@H]1CSSC[C@@H]2NC(=O)[C@@H]3CSSC[C@@H](C(=O)N[C@@H](CCCNC(=N)N)C(=O)N[C@@H](CCCCN)C(=O)N[C@@H](CCC(=O)O)C(=O)N[C@H](C(N)=O)[C@@H](C)CC)NC(=O)[C@H](Cc4c[nH]c5ccc(Br)cc45)NC(=O)[C@H](CC(C)C)NC(=O)[C@H](CCCCN)NC(=O)[C@H](CSSC[C@H](NC(=O)[C@H]([C@@H](C)O)NC(=O)[C@H](Cc4c[nH]c5ccccc45)NC(=O)[C@H](CCCC)NC(=O)[C@H](Cc4c[nH]c5ccccc45)NC(=O)[C@H](CCCCN)NC(=O)[C@H](CCC(N)=O)NC1=O)C(=O)N[C@@H](CC(=O)O)C(=O)N[C@@H](CO)C(=O)N[C@@H](CCC(=O)O)C(=O)N[C@@H](CCCNC(=N)N)C(=O)N[C@@H](C)C(=O)N3)NC(=O)[C@H](CCCNC(=N)N)NC(=O)[C@H](CC(C)C)NC(=O)CNC(=O)[C@H](CCC(=O)O)NC2=O | 0.5 | 72 | – |
| C#CC[C@H](N)C(=O)N[C@@H](Cc1ccc(O)cc1)C(=O)N[C@H]1CSSC[C@@H]2NC(=O)[C@@H]3CSSC[C@@H](C(=O)N[C@@H](CCCNC(=N)N)C(=O)N[C@@H](CCCCN)C(=O)N[C@@H](CCC(=O)O)C(=O)N[C@@H](CCc4ccccc4)C(N)=O)NC(=O)[C@H](Cc4c[nH]c5ccccc45)NC(=O)[C@H](CC(C)C)NC(=O)[C@H](CCCCN)NC(=O)[C@H](CSSC[C@H](NC(=O)[C@H]([C@@H](C)O)NC(=O)[C@H](Cc4c[nH]c5ccccc45)NC(=O)[C@H](CCCC)NC(=O)[C@H](Cc4c[nH]c5ccccc45)NC(=O)[C@H](CCCCN)NC(=O)[C@H](CCC(N)=O)NC1=O)C(=O)N[C@@H](CC(=O)O)C(=O)N[C@@H](CO)C(=O)N[C@@H](CCCCN)C(=O)N[C@@H](CCCNC(=N)N)C(=O)N[C@@H](C)C(=O)N3)NC(=O)[C@H](CCCNC(=N)N)NC(=O)[C@H](CC(C)C)NC(=O)CNC(=O)[C@H](CCC(=O)O)NC2=O | 0.3 | 23 | – |
| C#CC[C@H](N)C(=O)N[C@@H](Cc1ccc(O)cc1)C(=O)N[C@H]1CSSC[C@@H]2NC(=O)[C@@H]3CSSC[C@@H](C(=O)N[C@@H](CCCNC(=N)N)C(=O)N[C@@H](CCCCN)C(=O)N[C@@H](CCC(=O)O)C(=O)N[C@H](C(N)=O)[C@@H](C)CC)NC(=O)[C@H](Cc4c[nH]c5ccc(Cl)cc45)NC(=O)[C@H](CC(C)C)NC(=O)[C@H](CCCCN)NC(=O)[C@H](CSSC[C@H](NC(=O)[C@H]([C@@H](C)O)NC(=O)[C@H](Cc4c[nH]c5ccccc45)NC(=O)[C@H](CCCC)NC(=O)[C@H](Cc4c[nH]c5ccccc45)NC(=O)[C@H](CCCCN)NC(=O)[C@H](CCC(N)=O)NC1=O)C(=O)N[C@@H](CC(=O)O)C(=O)N[C@@H](CO)C(=O)N[C@@H](CCCCN)C(=O)N[C@@H](CCCNC(=N)N)C(=O)N[C@@H](C)C(=O)N3)NC(=O)[C@H](CCCNC(=N)N)NC(=O)[C@H](CC(C)C)NC(=O)CNC(=O)[C@H](CCC(=O)O)NC2=O | 3.1 | 23 | – |
| C#CC[C@H](N)C(=O)N[C@@H](Cc1ccc(O)cc1)C(=O)N[C@H]1CSSC[C@@H]2NC(=O)[C@@H]3CSSC[C@@H](C(=O)N[C@@H](CCCNC(=N)N)C(=O)N[C@@H](CCCCN)C(=O)N[C@@H](CCC(=O)O)C(=O)N[C@H](C(N)=O)[C@@H](C)CC)NC(=O)[C@H](Cc4c[nH]c5cc(Br)ccc45)NC(=O)[C@H](CC(C)C)NC(=O)[C@H](CCCCN)NC(=O)[C@H](CSSC[C@H](NC(=O)[C@H]([C@@H](C)O)NC(=O)[C@H](Cc4c[nH]c5ccccc45)NC(=O)[C@H](CCCC)NC(=O)[C@H](Cc4c[nH]c5ccccc45)NC(=O)[C@H](CCCCN)NC(=O)[C@H](CCC(N)=O)NC1=O)C(=O)N[C@@H](CC(=O)O)C(=O)N[C@@H](CO)C(=O)N[C@@H](CCCCN)C(=O)N[C@@H](CCCNC(=N)N)C(=O)N[C@@H](C)C(=O)N3)NC(=O)[C@H](CCCNC(=N)N)NC(=O)[C@H](CC(C)C)NC(=O)CNC(=O)[C@H](CCC(=O)O)NC2=O | 8.9 | 39 | – |
| C#CC[C@H](NC(=O)[C@@H](N)CCC(=O)O)C(=O)N[C@H]1CSSC[C@@H]2NC(=O)[C@@H]3CSSC[C@@H](C(=O)N[C@@H](CCCNC(=N)N)C(=O)N[C@@H](CCCCN)C(=O)N[C@@H](CCC(=O)O)C(=O)N[C@H](C(N)=O)[C@@H](C)CC)NC(=O)[C@H](Cc4c[nH]c5ccc(Br)cc45)NC(=O)[C@H](CC(C)C)NC(=O)[C@H](CCCCN)NC(=O)[C@H](CSSC[C@H](NC(=O)[C@H]([C@@H](C)O)NC(=O)[C@H](Cc4c[nH]c5ccccc45)NC(=O)[C@H](CCCC)NC(=O)[C@H](Cc4c[nH]c5ccccc45)NC(=O)[C@H](CCCCN)NC(=O)[C@H](CCC(N)=O)NC1=O)C(=O)N[C@@H](CC(=O)O)C(=O)N[C@@H](CO)C(=O)N[C@@H](CCCCN)C(=O)N[C@@H](CCCNC(=N)N)C(=O)N[C@@H](CCC(=O)O)C(=O)N3)NC(=O)[C@H](CCCNC(=N)N)NC(=O)[C@H](CC(C)C)NC(=O)CNC(=O)[C@H](CCC(=O)O)NC2=O | 1.3 | 182 | – |
| C#CC[C@H](N)C(=O)N[C@@H](Cc1ccc(O)cc1)C(=O)N[C@H]1CSSC[C@@H]2NC(=O)[C@@H]3CSSC[C@@H](C(=O)N[C@@H](CCCNC(=N)N)C(=O)N[C@@H](CCCCN)C(=O)N[C@@H](CCC(=O)O)C(=O)N[C@@H](Cc4ccccc4)C(N)=O)NC(=O)[C@H](Cc4c[nH]c5ccccc45)NC(=O)[C@H](CC(C)C)NC(=O)[C@H](CCCCN)NC(=O)[C@H](CSSC[C@H](NC(=O)[C@H]([C@@H](C)O)NC(=O)[C@H](Cc4c[nH]c5ccccc45)NC(=O)[C@H](CCCC)NC(=O)[C@H](Cc4c[nH]c5ccccc45)NC(=O)[C@H](CCCCN)NC(=O)[C@H](CCC(N)=O)NC1=O)C(=O)N[C@@H](CC(=O)O)C(=O)N[C@@H](CO)C(=O)N[C@@H](CCCCN)C(=O)N[C@@H](CCCNC(=N)N)C(=O)N[C@@H](C)C(=O)N3)NC(=O)[C@H](CCCNC(=N)N)NC(=O)[C@H](CC(C)C)NC(=O)CNC(=O)[C@H](CCC(=O)O)NC2=O | 0.2 | 162 | – |
